Data reported in ChEMBL document CHEMBL1926638, “Anti-cancer activity of 5-O-alkyl 1,4-imino-1,4-dideoxyribitols” (Bioorg Med Chem, 2011).
Active and inactive are the calls of the source. The rule behind the calls is not given here.

Columns and labels:
Canavalia ensiformis = experiment: Inhibition of jack beans alpha-mannosidase
SK-BR-3 [1] = experiment: Cytotoxicity against human SKBR3 cells after 72 hrs by MTS assay; type: functional, cell-based
In short: (§1)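 SKBR3 (HER2+ breast cancer) cells exposed to compound for 72 h; number of metabolically active cells read by MTS tetrazolium reduction. Values are means of duplicate wells.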

SK-BR-3 [2] = experiment: Cytotoxicity against human SKBR3 cells assessed as cell viability 1 to 400 uM after 72 hrs by MTS assay; type: functional, cell-based; in short: as §1
Jurkat [3] = experiment: Induction of apoptosis in human Jurkat cells assessed as cell death at 100 uM after 24 hrs by annexin V-7AAD double staining based flow cytometric analysis; type: functional
In short: (§2)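 JURKAT cells treated with compound. Apoptosis quantified by annexin-V/7-AAD staining and flow cytometry: early apoptotic = annexin V+7AAD−, late = annexin V+7AAD+. At 10 µM, a time course of cell death was also run.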

Jurkat [4] = experiment: Induction of apoptosis in human Jurkat cells assessed as cell death at 10 uM after 24 hrs by annexin V-7AAD double staining based flow cytometric analysis; type: functional
In short: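 Jurkat T-ALL cells exposed to 10 µM for 24 h (time-course series). Apoptosis quantified by annexin V and 7-AAD staining with flow cytometry. Early apoptotic = annexin V+/7AAD−, late apoptotic = annexin V+/7AAD+. Viability monitored in parallel by trypan blue exclusion. Values given as percent cell death.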

Jurkat [5] = experiment: Cytotoxicity against human Jurkat cells by trypan blue assay; type: functional, cell-based
In short: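 JURKAT cells exposed to compound; viability monitored by Trypan blue exclusion.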

PBMC = experiment: Induction of apoptosis in PBMC at 10 uM after 24 hrs by annexin-V and 7AAD double staining based flow cytometric analysis; type: cell-based
Jurkat [6] = experiment: Induction of apoptosis in human Jurkat cells assessed as cell death at 10 uM by annexin V-7AAD double staining based flow cytometric analysis; type: functional; conditions: TDE = time-dependent effect; in short: as §2
SK-BR-3 [7] = experiment: Cytotoxicity against human SKBR3 cells assessed as cell death at 6.25 uM after 72 hrs by MTS assay; type: functional, cell-based
Jurkat [8] = experiment: Induction of apoptosis in human Jurkat cells assessed as late apoptotic cells at 10 uM after 24 hrs by annexin V-7AAD double staining based flow cytometric analysis; type: functional; in short: as §2
Jurkat [9] = experiment: Induction of apoptosis in human Jurkat cells assessed as early apoptotic cells at 10 uM after 24 hrs by annexin V based flow cytometric analysis; type: functional; in short: as §2
[10] = Induction of apoptosis in human CD34-positive and CD38-deficient hematopoietic progenitor cells assessed as cell death at 10 uM after 24 hrs by annexin V-7AAD double staining based flow cytometric analysis
[11] = Induction of apoptosis in human CD34-positive and CD38-deficient hematopoietic progenitor cells assessed as late apoptotic cells at 10 uM after 24 hrs by annexin V-7AAD double staining based flow cytometric analysis
[12] = Induction of apoptosis in human CD34-positive and CD38-deficient hematopoietic progenitor cells assessed as early apoptotic cells at 10 uM after 24 hrs by annexin V based flow cytometric analysis
SK-BR-3 [13] = experiment: Cell cycle arrest in human SKBR3 cells assessed as accumulation in G0/G1 phase after 24 hrs by FITC-conjugated annexin-V propidium iodide based flow cytometric analysis; type: functional
In short: (§3)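 SKBR3 cells treated with compound, then cell-cycle distribution examined (G0/G1 and S fractions); at higher concentrations DNA fragmentation and hypodiploid nuclei scored. Described as preliminary assays.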

SK-BR-3 [14] = experiment: Cell cycle arrest in human SKBR3 cells assessed as reduction in S phase after 24 hrs by FITC-conjugated annexin-V propidium iodide based flow cytometric analysis; type: functional; in short: as §3
SK-BR-3 [15] = experiment: Induction of apoptosis in human SKBR3 cells assessed as DNA fragmentation after 24 hrs by annexin-V propidium iodide based flow cytometric analysis; type: functional, cell-based; in short: as §3
SK-BR-3 [16] = experiment: Induction of apoptosis in human SKBR3 cells assessed as hypodiploid cell nuclei appearance after 24 hrs by annexin-V propidium iodide based flow cytometric analysis; type: functional; in short: as §3
SK-BR-3 [17] = experiment: Cytotoxicity in human SKBR3 cells assessed as increase in intracellular vacuolization after 6 to 12 hrs; type: functional, cell-based
[18] = Cytotoxicity against mouse BA/F3 cells expressing tyrosine kinase at <10 uM after 48 hrs by resazurin reduction assay; type: cell-based; conditions: baf3, 48 h
In short: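 15 Ba/F3 models, each proliferating through engineered expression of a specific tyrosine kinase. Compound incubated 48 h at concentrations below 10 µM, read by resazurin reduction. 9-point IC50 curves in three independent experiments.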

Inhibition activity (Canavalia ensiformis)	SMILES	Activity (SK-BR-3 [1])	Activity (SK-BR-3 [2])	other results
inactive	C=CCCCOC[C@H]1NC[C@H](O)[C@@H]1O			
inactive	CCCCCOC[C@H]1NC[C@H](O)[C@@H]1O			
inactive	CCCCCCCCCCOC[C@H]1NC[C@H](O)[C@@H]1O	Active	Active	
inactive	CCCCCCCOC[C@H]1NC[C@H](O)[C@@H]1O		inactive	
inactive	O[C@H]1[C@@H](O)CN[C@@H]1COCc1ccccc1		inactive	
Active	O[C@H]1[C@@H](O)CN[C@@H]1COCc1ccc(-c2ccccc2)cc1		Active	Activity (Jurkat [3]): Active
inactive	CC/C=C\C/C=C\C/C=C\CCCCCCCCOC[C@H]1NC[C@H](O)[C@@H]1O	Active	Active	
inactive	CCCCCCCCCCCCCCCCCCOC[C@H]1NC[C@H](O)[C@@H]1O	Active	Active	
	OC[C@H]1NC[C@H](O)[C@@H]1O [IMINORIBITOL]		inactive	Activity (Jurkat [4]): inactive; Activity (Jurkat [5]): inactive; Activity (PBMC): Non-toxic
inactive	CCCCC/C=C\C/C=C\CCCCCCCCOC[C@H]1NC[C@H](O)[C@@H]1O	Active	Active	
	CCCCCCCC/C=C\CCCCCCCCOC[C@H]1NC[C@H](O)[C@@H]1O			Activity (Jurkat [6]): tde; IC50 (SK-BR-3 [1]; SK-BR-3, 72 h): 2000 nM; Activity (SK-BR-3 [7]): Active; Activity (Jurkat [4]): 100%; Activity (Jurkat [8]): 60%; Activity (Jurkat [9]): 40%; Activity [10]: 60%; Activity [11]: 40%; Activity [12]: 20%; Activity (SK-BR-3 [13]): Active; Activity (SK-BR-3 [14]): Active; Activity (SK-BR-3 [15]): Active; Activity (SK-BR-3 [16]): Active; Activity (SK-BR-3 [17]): Active; Activity [18]: Non-toxic; IC50 (Jurkat [5]): 8 µM
inactive	CCCCCCCCCCCCCCOC[C@H]1NC[C@H](O)[C@@H]1O			
inactive	CCCCCC/C=C\CCCCCCCCOC[C@H]1NC[C@H](O)[C@@H]1O	Active	Active	
